Compound activity as filed in PubChem BioAssay.
An excerpt weighted towards active compounds, which were near 2.3% of everything screened.
TRPC6 activator – mouse TRPC6 channel activators, primary screen, cell-based, HEK293, membrane potential dye. HEK293-TRPC6 membrane potential dye fluorescence; stronger effect = higher value. B-score at 10 µM. 310,000 compounds, 0.13% hits. AID 2550, 2010;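 active = B-score of the integrated fluorescence ratio above library mean plus 3 SD, and starting fluorescence ratio within library mean plus 5 SD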;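 also: higher score means more depolarization so channel activation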
Target sequence (Q61143 whole entry, looked up): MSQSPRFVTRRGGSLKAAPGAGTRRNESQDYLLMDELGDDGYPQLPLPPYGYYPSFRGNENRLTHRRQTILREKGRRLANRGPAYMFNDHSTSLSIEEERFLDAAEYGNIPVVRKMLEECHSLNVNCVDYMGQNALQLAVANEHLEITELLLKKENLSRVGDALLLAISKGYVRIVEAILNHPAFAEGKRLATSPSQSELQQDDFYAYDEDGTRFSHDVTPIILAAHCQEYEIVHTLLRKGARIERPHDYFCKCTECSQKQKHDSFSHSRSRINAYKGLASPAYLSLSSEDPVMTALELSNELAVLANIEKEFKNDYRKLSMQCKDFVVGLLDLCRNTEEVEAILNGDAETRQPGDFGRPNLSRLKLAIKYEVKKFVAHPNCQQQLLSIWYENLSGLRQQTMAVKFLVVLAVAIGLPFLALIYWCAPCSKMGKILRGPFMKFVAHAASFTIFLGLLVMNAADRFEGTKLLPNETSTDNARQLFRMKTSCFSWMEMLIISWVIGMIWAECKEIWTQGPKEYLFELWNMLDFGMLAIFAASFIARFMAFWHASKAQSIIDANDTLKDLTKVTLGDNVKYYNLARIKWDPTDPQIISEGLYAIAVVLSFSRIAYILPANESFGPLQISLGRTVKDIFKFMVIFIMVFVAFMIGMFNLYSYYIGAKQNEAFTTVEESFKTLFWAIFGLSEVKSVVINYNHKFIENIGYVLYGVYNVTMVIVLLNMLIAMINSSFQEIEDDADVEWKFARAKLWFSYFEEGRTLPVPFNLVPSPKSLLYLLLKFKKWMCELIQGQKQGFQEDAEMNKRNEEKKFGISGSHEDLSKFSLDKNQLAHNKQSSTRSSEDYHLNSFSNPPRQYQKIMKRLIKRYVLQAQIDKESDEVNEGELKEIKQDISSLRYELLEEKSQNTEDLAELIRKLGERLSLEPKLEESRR
TRPC4 PAM – positive allosteric modulators of TRPC4, primary screen, cell-based, mouse TRPC4beta, HEK293 mu-opioid, Fluo-4 calcium; B-score at 10 µM; DAMGO EC20, Fluo-4 Ca2+ flux; stronger effect = higher value; AID 2227, 2009; Short transient receptor potential channel 4 (Mus musculus), Q9QUQ5; 310,000 compounds, 0.42% hits;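 active = B-score of calcium response area above 5 SD of library B-scores, with initial fluorescence ratio within 5 SD of library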;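 also: B-score of integrated fluorescence ratio over time as area under calcium response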
TRPC6 inhibitor – mouse TRPC6 channel inhibitors, primary screen, cell-based, HEK293, membrane potential dye; 310,000 compounds, 1.1% hits; ACh-evoked depolarization; stronger effect = lower value; B-score at 10 µM; Short transient receptor potential channel 6 (Mus musculus), Q61143;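 active = B-score under library mean minus 3 SD, initial fluorescence not abnormally high, positive integrated signal ratio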;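 also: B-score derived from integrated fluorescence ratio over the kinetic read; more negative B-score means stronger inhibition of depolarization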
TRPC4 act – activators of mouse TRPC4 channel, primary screen, Fluo4 calcium, HEK293 TRPC4beta/mu-opioid cells | Short transient receptor potential channel 4 (Mus musculus), Q9QUQ5 | Fluo4 calcium fluorescence; stronger effect = higher value | B-score at 10 µM | 310,000 compounds, 0.49% hits;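 active = B-score above 5 SD of library B-scores, and initial fluorescence ratio not above library mean plus 5 SD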;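 also: positive B-score marks a calcium rise read as TRPC4 activation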
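Incubation: 45 min room-temperature Fluo4 loading, 110 s read / System: HEK293 cells stably co-expressing mouse TRPC4beta and mu-opioid receptor / Signal: Fluo4 fluorescence, kinetic / Control set: buffer (low) and maximal DAMGO (high) / Measure: integrated baseline-normalised fluorescence ratio, converted to per-well B score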
TRPC4 inh – inhibitors of mouse TRPC4 channel, primary screen, Fluo4 calcium, HEK293 TRPC4beta/mu-opioid cells | DAMGO-evoked Fluo4 calcium flux; stronger effect = lower value | Short transient receptor potential channel 4 (Mus musculus), Q9QUQ5 | 300,000 compounds, 0.39% hits | B-score at 10 µM;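 active = B-score over 3 SD under the library average, no early fluorescence shift, positive overall ratio signal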
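Assay system – HEK293 line stably carrying TRPC4beta and mu-opioid receptor · Doses – single dose · Detection – Fluo4 calcium-dye fluorescence, kinetic read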
Starred values were filed as active, the others as inactive; i = inactive.

SMILES	TRPC6 activator	TRPC4 PAM	TRPC6 inhibitor	TRPC4 act	TRPC4 inh
CC(=O)OC1=C(C#N)Cn2ccc3cccc1c32	i	i	i	i	i
COc1cc(C(=O)N/N=C/c2ccc(OC)c(CN3CCN(c4ccc(F)cc4)CC3)c2)ccc1O	i	i	i	i	i
CC1(C)C(=O)NC(=O)N1Cc1ccccc1	i	i	i	76*	i
O=C(c1cc(COc2ccc(F)cc2Cl)on1)N(CCO)Cc1cccs1	i	11*	i	i	i
CCCN(CCC)CCNC(=O)C1CC(=O)N(c2ccc(OC)cc2)C1c1ccc(OC)cc1 (configuration not stated)	i	i	i	43*	i
CCCCN(C)CCNC(=O)c1ccc(Cn2c(=S)[nH]c3ccc(Br)cc3c2=O)cc1	i	25*	i	i	i
CCC(C)c1ccc(OCc2ccc(C(=O)O)o2)cc1 (configuration not stated)	i	i	i	i	i
COc1cccc(NC(=O)c2cc3ccccc3cc2OC)c1	i	i	i	i	i
CNCCOc1ccc(Cl)c(Cl)c1	i	40*	i	75*	i
Cc1ccn2c(NC3CCCCC3)c(C(C)C)nc2c1	i	i	i	i	-7*
Cc1ccc(S(=O)(=O)N(Cc2ccccc2)Cc2ccco2)cc1	i	14*	i	i	i
Cc1csc2c(N3CCN(C(=O)Nc4ccc(OC(F)(F)F)cc4)CC3)ncnc12	i	i	i	98*	i
CC1CCN(CCCNS(=O)(=O)c2cc(Br)cc3c2N(C(=O)C2CC2)CC3)CC1	i	i	i	105*	i
COC(CNC(=O)c1coc2nc3ccccc3nc12)OC	i	i	i	i	i
S=C(NCCc1ccccc1)NCC(c1ccco1)N1CCCCC1 (configuration not stated)	i	i	i	60*	i
CC(=O)c1ccc(-c2ccc(C(=O)NCC3CCCO3)o2)cc1 (configuration not stated)	i	i	i	i	i
CC1=C(C(=O)N2CCOCC2)C(c2ccc(C)cc2)NC(=S)N1 (configuration not stated)	i	i	i	i	i
CN(C)C1(CNC(=O)C2CCN(S(=O)(=O)c3c(Cl)cccc3Cl)CC2)CCCCC1	i	i	i	i	i
Cc1c(C(=O)Nc2ccccc2-c2ccccc2)cccc1[N+](=O)[O-]	i	i	i	i	i
COC(=O)C1=C(COc2ccccc2)NC(=O)NC1c1ccc2ccccc2c1 (configuration not stated)	i	i	i	45*	i
Nc1ccccc1Oc1c(F)c(F)c(Oc2ccccc2N)c(F)c1F	i	i	i	i	i
Cc1ccc(-c2cc(C(=O)Nc3cc(C)on3)c3ccccc3n2)cc1	i	i	i	i	i
CCOc1ccc(OCCOc2ncnc3ccccc23)cc1	i	i	i	i	i
CCC(=O)N1CCc2cc(Br)cc(S(=O)(=O)NCCCN(C)Cc3ccccc3)c21	i	40*	i	82*	i
CC(=O)Nc1ccc(-c2cc(C(=O)O)c3ccccc3n2)cc1	i	i	i	i	i
SMILES	TRPC6 activator	TRPC4 PAM	TRPC6 inhibitor	TRPC4 act	TRPC4 inh
COc1ccc(NC(=O)c2ccc(N3CCOCC3)nc2)cc1	i	i	i	i	i
Cc1onc(-c2ccccc2)c1C(=O)NC(=S)NNC(=O)c1ccccc1O	i	i	i	247*	i
COc1ccc(C)cc1N(C(=O)c1snc(C(N)=O)c1N)C(C(=O)NC1CCCC1)c1ccc(F)cc1 (configuration not stated)	i	i	i	i	-11*
CCC(=O)N/N=C/c1ccc(-c2ccc([N+](=O)[O-])cc2)o1	i	i	i	i	i
CN(Cc1cnn(C)c1)C(=O)c1ccc(OC2CCN(CCc3ccccc3)CC2)cc1	i	i	i	i	-6*
Nc1ccc(Oc2ccccc2-c2ccccc2)cc1	i	14*	i	i	i
O=C(c1cnn(-c2ccccc2)c1-n1cccc1)N1CCN(C2CCCCC2)CC1	i	i	i	i	i
CCCN1CCC(NC(=O)Cc2ccc(C)cc2)CC1	i	10*	i	62*	i
CCCCN(C)CCNC(=O)CCn1nc(-c2ccc(Cl)cc2)ccc1=O	i	11*	i	64*	i
CN(C)C(CNC(=O)Nc1cccc(Cl)c1)c1cccnc1 (configuration not stated)	i	i	i	65*	i
FC(F)(F)c1cc(-c2ccccc2)nc(N2CCCCCC2)n1	i	i	i	i	i
N=c1c(C(=O)NCCc2ccccc2)cc2c(=O)n3ccccc3nc2n1CCCN1CCOCC1	i	i	i	i	i
COc1ccc(Br)cc1CNC(C)c1ccccc1 (configuration not stated)	i	i	i	i	-6*
CCCCN(CC)CCNC(=O)c1cc2cc3ccc(Cl)cc3nc2o1	i	13*	i	103*	i
COC(=O)C1=C(CCc2ccccc2)NC(=O)NC1c1ccc(Cl)cc1 (configuration not stated)	i	29*	i	i	i
Cc1ccc(CC(=O)NCCN2CCOCC2)cc1	i	i	i	i	i
CCN1CCCC(OC(=O)c2cc(-c3ccc(C)cc3)nc3ccccc23)C1 (configuration not stated)	i	14*	i	i	i
O=C(CC1C(=O)NCCN1Cc1c(F)cccc1Cl)NCCc1ccccn1 (configuration not stated)	i	i	i	i	i
COc1ccccc1NC(=O)CSc1nnnn1-c1ccccc1F	i	i	i	73*	i
COc1ccccc1C(=O)C1CCCN(Cc2ccc3c(c2)OCCO3)C1 (configuration not stated)	i	i	i	i	i
